Measurements: ChEMBL document CHEMBL4043244, “Diverse amide analogs of sulindac for cancer treatment and prevention” (Bioorg Med Chem Lett, 2017)

Legend:
Type in all cases: functional
MDA-MB-231 = experiment: Growth inhibition of human MDA-MB-231 cells after 72 hrs by CellTiter-Glo reagent based assay; details: MDA-MB-231, 72 h
Summary of the method: (§1)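 Cancer cell lines (PC3 prostate, HT29 colorectal carcinoma, MDA-MB-231 breast) were screened by quantitative high-throughput screening in whole cells, and CC50 values were derived.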

HT-29 = experiment: Growth inhibition of human HT-29 cells after 72 hrs by CellTiter-Glo reagent based assay; details: HT-29, 72 h; summary of the method: as §1
PC-3 = experiment: Growth inhibition of human PC3 cells after 72 hrs by CellTiter-Glo reagent based assay; details: PC-3, 72 h; summary of the method: as §1

Structure (SMILES) | CC50 (MDA-MB-231) [µM] | CC50 (HT-29) [µM] | CC50 (PC-3) [µM]
CSc1ccc(/C=C2/C(C)=C(CC(=O)N(C)CCN(C)S(=O)(=O)c3ccccc3)c3cc(F)ccc32)cc1 | > 50 | 8.82 | > 50
COC(=O)[C@@H](C)NC(=O)CC1=C(C)/C(=C/c2ccc(SC)cc2)c2ccc(F)cc21 | 32 | 16.2 | 44.2
CSc1ccc(/C=C2/C(C)=C(CC(=O)NN3CCN(C)CC3)c3cc(F)ccc32)cc1 | 4.1 | 1.64 | 4.45
CCNCCCN(CC)C(=O)CC1=C(C)/C(=C/c2ccc(SC)cc2)c2ccc(F)cc21 | 3.03 | 1.38 | 3.92
CCN(CC)CCCNC(=O)CC1=C(C)/C(=C/c2ccc([S+](C)[O-])cc2)c2ccc(F)cc21 (configuration not stated) | > 50 | 27.1 | > 50
CCN1CCC[C@H]1CNC(=O)CC1=C(C)/C(=C/c2nc3ccccc3s2)c2ccc(F)cc21 | 5.58 | 1.66 | 7.72
CCNCCCN(CC)C(=O)CC1=C(C)/C(=C/c2ccc([S+](C)[O-])cc2)c2ccc(F)cc21 (configuration not stated) | > 50 | 17.5 | > 50
CC1=C(CC(=O)N2CCN(CCCN(C)C)CC2)c2cc(F)ccc2/C1=C\c1ccc([S+](C)[O-])cc1 (configuration not stated) | 46.2 | 23.8 | > 50
CC1=C(CC(=O)NCCN(C)C)c2cc(F)ccc2/C1=C\c1ccncc1 | 18.1 | 6.89 | 28.9
CCN(CC)CCN(CC)C(=O)CC1=C(C)/C(=C/c2ccc([S+](C)[O-])cc2)c2ccc(F)cc21 (configuration not stated) | > 50 | 18.4 | > 50
CNCCCN(C)C(=O)CC1=C(C)/C(=C/c2ccc([S+](C)[O-])cc2)c2ccc(F)cc21 (configuration not stated) | > 50 | > 50 | > 50
CSc1ccc(/C=C2/C(C)=C(CC(=O)N(C)CCN(C)S(=O)(=O)c3ccc(C)cc3)c3cc(F)ccc32)cc1 | > 50 | 12.9 | > 50
CCN(CC)CCNC(=O)CC1=C(C)/C(=C/c2cc(OC)c(OC)c(OC)c2)c2ccc(F)cc21 | 12.3 | 5.42 | 13.9
CC1=C(CC(=O)N(C)CCCN(C)C)c2cc(F)ccc2/C1=C\c1ccc([S+](C)[O-])cc1 (configuration not stated) | > 50 | 38.9 | > 50
CC1=C(CC(=O)NCCN2CCCC2)c2cc(F)ccc2/C1=C\c1ccncc1 | 7.19 | 2.68 | 10.2
CC1=C(CC(=O)N2CCN(c3ccncc3)CC2)c2cc(F)ccc2/C1=C\c1ccc([S+](C)[O-])cc1 (configuration not stated) | 22.7 | 9.2 | 21.9
CC1=C(CC(=O)N(C)CCN(C)S(=O)(=O)c2ccccc2)c2cc(F)ccc2/C1=C\c1ccc([S+](C)[O-])cc1 (configuration not stated) | 12.2 | 6.09 | 8.2
CSc1ccc(/C=C2/C(C)=C(CC(=O)N(C)CCN(C)S(=O)(=O)c3ccc4ccccc4c3)c3cc(F)ccc32)cc1 | > 50 | 35.3 | > 50
CSc1ccc(/C=C2/C(C)=C(CC(=O)NCCCN(C)C)c3cc(F)ccc32)cc1 | 5.18 | 2.46 | 6.99
CSc1ccc(/C=C2/C(C)=C(CC(=O)NCc3ccncc3)c3cc(F)ccc32)cc1 | 6.46 | 4.88 | 5.83
CSc1ccc(/C=C2/C(C)=C(CC(=O)N(C)CCN(C)C(=O)[C@@H](N)C(C)C)c3cc(F)ccc32)cc1 | 7.33 | 3.72 | 7.08
CNCCN(C)C(=O)CC1=C(C)/C(=C/c2cc(OC)c(OC)c(OC)c2)c2ccc(F)cc21 | 17 | 8.05 | 23.1
CSc1ccc(/C=C2/C(C)=C(CC(=O)N3CCNCC3)c3cc(F)ccc32)cc1 | 3.69 | 2.47 | 6.5
CSc1ccc(/C=C2/C(C)=C(CC(=O)NCc3ccccn3)c3cc(F)ccc32)cc1 | 13.7 | 10.3 | 13.6
